Test results reported in the array DNA melting data of Ke et al. (doi:10.1101/2024.01.08.574731).

Legend:
[1] = folding enthalpy; higher = less favourable; fluorescence melt of hairpins on a sequencing array, two-state fit; details: sodium 0.088 M
In short: (§1)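 Folding enthalpy and melting temperature come from bootstrapped two-state fits to Cy3 fluorescence of library hairpins carrying annealed Cy3 and quencher oligos on a sequenced MiSeq flow cell. Imaging was done in 50 mM Na-HEPES pH 8.0, 25 mM NaCl, stepping by 2.5 °C up to 60 °C, and signals were normalised to pre-quench Cy3 and to control constructs. Results of four replicates were combined by inverse variance, and fitted temperatures were raised by 9.35 °C to match UV melts.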

[2] = melting temperature; fluorescence melt of hairpins on a sequencing array, two-state fit, raised by 9.35 °C to match UV melts; details: sodium 0.088 M
In short: as §1

Sequence | folding enthalpy [1] | Tm [2]
GCATAGACGAAAGTCTGC (((..(((....)))))) | -15.5 kcal/mol | 46.3 °C
GATGTGCGAAAGCAAATC (((.(((....))).))) | -23.3 kcal/mol | 46.6 °C
GCGCTGCGAAAGCGTCGC (((..((....))..))) | -25.4 kcal/mol | 59.7 °C
GATCTGGTGTCAGATC ((((((....)))))) | -35.2 kcal/mol | 49.8 °C
GACTCGGGAAACCGAATC ((.((((....)))).)) | -18.2 kcal/mol | 35.4 °C
GTGCATACGAAAGTACAC (((..(((....)))))) | -8.91 kcal/mol | 29.3 °C
GAGAACCGAAAGGTCCTC (((.(((....))).))) | -24.6 kcal/mol | 46.6 °C
GTTGCCGAAAGGCATAAC ((((((....)))..))) | -9 kcal/mol | 36.8 °C
GTCATAGAAATATGAC ((((((....)))))) | -30.2 kcal/mol | 45.6 °C
GCGGGAGGCCGC ((((....)))) | -18.4 kcal/mol | 57.8 °C
TAACTGAAAAGTTA (((((....))))) | -9.74 kcal/mol | 29.4 °C
GAAAGCGGAAACGCTTTC (((((((....))))))) | -41 kcal/mol | 65.5 °C
GTGCGTCGAAAGACCAC (((.(((....)))))) | -29.6 kcal/mol | 56.2 °C
GTGTTCGAAAGAACTCAC ((((((....)))..))) | -13.7 kcal/mol | 38.1 °C
GCCCTCGAAAGAGTAGGC ((((((....)))..))) | -29.5 kcal/mol | 49 °C
GATCGGATTCCCGATC ((((((....)))))) | -36 kcal/mol | 55.5 °C
GGTTGAGGAAACTTAACC ((((.((....)).)))) | -31.9 kcal/mol | 39.8 °C
GTGATAACGAAAGTTCAC (((..(((....)))))) | -15.1 kcal/mol | 37.5 °C
GTACCGCGAAAGCGATAC (((.(((....))).))) | -23.6 kcal/mol | 48.5 °C
GTAGTCGGAAACGACTAC (((((((....))))))) | -41.2 kcal/mol | 64.8 °C
GTCTTAGGAAACTAGGAC (((.(((....))).))) | -33.8 kcal/mol | 38.4 °C
GCGTTAGAACGC ((((....)))) | -20.3 kcal/mol | 52.8 °C
GGGACGGGAAACCACCCC (((..((....))..))) | -18.4 kcal/mol | 32.1 °C

Sequence | folding enthalpy [1] | Tm [2]
GTCTCCCCGAAAGGGGAC (((..(((....)))))) | -7.01 kcal/mol | 37.8 °C
GCTGACGAAAGTCAAAGC ((((((....)))..))) | -17.9 kcal/mol | 48.7 °C
GTAGGTGGAAACACCTGC (.(((((....))))).) | -18.5 kcal/mol | 53.4 °C
GCCTCATCGAAAGATGGC (((..(((....)))))) | -10.1 kcal/mol | 43.8 °C
GATCTTGTAAAAGATC ((((((....)))))) | -41.1 kcal/mol | 52.8 °C
GCATTTGCGAAAGCATGC (((..(((....)))))) | -17.9 kcal/mol | 44.9 °C
GATCGAATAATCGATC ((((((....)))))) | -30.8 kcal/mol | 47.6 °C
GTCAACGGAAACATTGAC (((((.(....).))))) | -26.4 kcal/mol | 35.6 °C
GAGGGCGAAAGCCGACTC ((((((....)))..))) | -13 kcal/mol | 44.6 °C
GATCCGAGTCGGATC ((((((...)))))) | -35 kcal/mol | 59.5 °C
GGTTTCGAAAGAACACC ((((((....))).))) | -26.8 kcal/mol | 37.6 °C
GCGTAATAACGC ((((....)))) | -21.1 kcal/mol | 51.6 °C
GAGGCCGAAAGGCGACTC ((((((....)))..))) | -12.7 kcal/mol | 44.7 °C
GTTCAAGGAAACTTAAAC (((.(((....))).))) | -10.5 kcal/mol | 29 °C
GAGCCAGGAAACCAGCTC ((((..(....)..)))) | -24.6 kcal/mol | 34.9 °C
GGTTCCGAAAGGATACC ((((((....))).))) | -28.1 kcal/mol | 48.8 °C
GGAGACCCGAAAGGGTCC (((..(((....)))))) | -7.91 kcal/mol | 47.6 °C
GCCAGCGGAAACGCTAGC ((.((((....)))).)) | -20.5 kcal/mol | 49 °C
GTCTGCGAAAGCAAAGAC ((((((....)))..))) | -19.1 kcal/mol | 50.1 °C
GATCCCTCGGGGGATC ((((((....)))))) | -37.4 kcal/mol | 61.2 °C
GGGAATGGAAACATTCCC (((((((....))))))) | -54.2 kcal/mol | 62 °C
GATCTTGAAGAAGATC ((((((....)))))) | -25.9 kcal/mol | 44.3 °C
GAATCCCGAAAGGGTTTC (((.(((....))).))) | -23.6 kcal/mol | 45.6 °C

Sequence | folding enthalpy [1] | Tm [2]
GATCTCGCTAGAGATC ((((((....)))))) | -43.5 kcal/mol | 67.6 °C
GGTGGCGAAAGCCAACC ((((((....))).))) | -16.9 kcal/mol | 64.5 °C
GATCATGCTATGATC ((((((...)))))) | -27.9 kcal/mol | 49.9 °C
CAGGTGAAAACCTG (((((....))))) | -24.5 kcal/mol | 53 °C
GCTTTGCGAAAGCGGAGC (((..((....))..))) | -17.3 kcal/mol | 53.6 °C
GGCCTCGAAAGAGCCGCC ((((((....)))..))) | -20.3 kcal/mol | 57.2 °C
GAGCCTGGAAACAGGTTC ((.((((....)))).)) | -27.2 kcal/mol | 49.5 °C
GTTCACGAAAGTGCGAAC ((((((....)))..))) | -10.7 kcal/mol | 31.6 °C
GACTGTGGAAACACGGTC (((.(((....))).))) | -40.6 kcal/mol | 52.2 °C
GATGGGGGAAACTCCATC (((((.(....).))))) | -32.9 kcal/mol | 49.2 °C
GCCTTCGAAAGAACCGGC ((((((....)))..))) | -19.4 kcal/mol | 33.9 °C
GTACTCGAAAGAGATAC ((((((....))).))) | -18 kcal/mol | 34.5 °C
GCGTCAGTACGC ((((....)))) | -20.1 kcal/mol | 51.1 °C
GGCTACCCGAAAGGGGCC (((..(((....)))))) | -18.9 kcal/mol | 50.6 °C
GGCGTAGGAAACTATGCC (((.(((....))).))) | -41.8 kcal/mol | 53.5 °C
GTTTCTCGAAAGAGCAAC (((.(((....))).))) | -23.6 kcal/mol | 36.4 °C
GGCCTCGAAAGAGGGGCC ((((((....)))..))) | -23 kcal/mol | 54.9 °C
GTGGGCGAAAGCCAGCAC ((((((....)))..))) | -12.8 kcal/mol | 46.5 °C
GCTACCGAAAGGTGCAGC ((((((....)))..))) | -12.6 kcal/mol | 43.5 °C
GATCACCAGTGTGATC ((((((....)))))) | -47.5 kcal/mol | 53.3 °C
GCTCAAGCGAAAGCTAGC (((..(((....)))))) | -14.1 kcal/mol | 40.6 °C
GACACCGAAAGGTCCGTC ((((((....)))..))) | -16.9 kcal/mol | 31.4 °C
GCACTCCCGAAAGGGTGC (((..(((....)))))) | -24.2 kcal/mol | 50.7 °C
